Only a selection was taken, and hits are over-represented in it overall.
RORA inh – inhibitors of human nuclear receptor RORA | P35398 | CHO-K1 Gal4-RORA LBD luciferase reporter, luminescence | inhibition, % at 10 µM | 65,000 tested, 0.43% active | AID 561;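 active means inhibition above the mean of all tested compounds plus 3 SD, cut at about 52% in these data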
Target sequence (P35398 whole entry, looked up, the tested form may be a part): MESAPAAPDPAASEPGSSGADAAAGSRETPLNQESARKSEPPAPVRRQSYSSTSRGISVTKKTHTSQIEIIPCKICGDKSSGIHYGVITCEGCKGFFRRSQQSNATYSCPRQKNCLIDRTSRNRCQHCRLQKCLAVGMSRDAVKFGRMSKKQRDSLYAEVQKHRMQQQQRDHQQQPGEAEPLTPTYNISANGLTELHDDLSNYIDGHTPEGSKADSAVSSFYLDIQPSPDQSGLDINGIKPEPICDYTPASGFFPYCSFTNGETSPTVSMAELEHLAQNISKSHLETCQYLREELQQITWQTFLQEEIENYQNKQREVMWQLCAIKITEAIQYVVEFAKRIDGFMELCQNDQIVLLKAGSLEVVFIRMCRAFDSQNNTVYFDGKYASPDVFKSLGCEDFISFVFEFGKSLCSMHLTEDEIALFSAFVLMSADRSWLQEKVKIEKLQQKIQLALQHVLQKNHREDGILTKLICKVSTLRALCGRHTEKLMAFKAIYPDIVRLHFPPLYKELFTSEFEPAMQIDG
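Test system: CHO-K1 cells with Gal4-hRORA LBD fusion and pG5-luc reporter / Compound: single concentration per compound, 10 µM final / Schedule: 20 h compound treatment, 37 °C / Signal: luminescence from basal luciferase reporter expression / Read-out: % inhibition / Control set: mock-transfected cells as 100%, +RORA DMSO cells as 0% / Replicates: tested once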
Hits are given with their value; 0 = inactive.

SMILES	RORA inh
COc1ccccc1N1CCN(c2ncnc3c2oc2ccccc23)CC1	0
CC1CCCN(c2ncnc3c2cnn3-c2ccc(Cl)cc2)C1 (stereo not drawn)	84
COCCOC(=O)c1[nH]c2c(c1C)C(=O)C(C(=O)OC)C(C)C2 (stereo not drawn)	0
O=C(CSc1nc2ccccc2[nH]1)N1CCCCC1	0
CCN(Cc1ccccc1)S(=O)(=O)c1ccc(C(=O)Nc2nnc(-c3ccccc3OC)o2)cc1	0
CC1CCN(c2nc3ccc(C(=O)O)cc3s2)CC1	92
O=C1CCC/C1=c1\s/c(=C\c2cccnc2)c(=O)n1-c1ccccc1	0
CC(=O)N1CCCc2cc(S(=O)(=O)NCc3ccc(C)cc3)ccc21	0
COc1ccc(N2CCN(C(=O)CSc3nnc(CNc4ccccc4)o3)CC2)cc1	0
CCOC(=O)Cc1csc(SCc2nc3ccccc3c(=O)[nH]2)n1	0
C=C(C)C(C)(C#CCN1CCCC1)OC(C)=O (stereo not drawn)	0
COc1ccc(-c2cc(=O)n(-c3nc4ccccc4[nH]3)[nH]2)cc1	0
CC1CC(C)CN(c2ncnc3c2cnn3-c2ccc(Cl)cc2)C1 (stereo not drawn)	0
CC(NC(=O)COc1cc(=O)n(C)c2ccccc12)c1ccc2c(c1)OCCO2 (stereo not drawn)	0
Cc1[nH]c2ccc(-c3nnc(SCC(=O)c4ccccc4F)o3)cc2c1C	0
CCCC(=O)Nc1nc(-c2ccc3c(c2)OCCO3)cs1	0
CCOC(=O)N1CCC(NC(=O)Cn2cc3c(n2)CCCC3)CC1	0
O=C(CSc1nnc(-c2ccccc2Cl)o1)N1CCCCC1	0
CCCCC(=O)Nc1ccc(N2CCN(C(=O)CC)CC2)cc1	0
C(=N\n1cnnc1)/c1cccc(Oc2ccccc2)c1	0
COc1ccccc1NC(=O)COc1ccc(/C=N/n2cnnc2)cc1OC	0
COC(=O)c1sc2nc(N3CCCCC3)c3c(c2c1N)CC(C)(C)N(C)C3	0
CC1(C)COCN1S(=O)(=O)c1ccc(C(=O)Nc2nnc(-c3ccc(Cl)s3)o2)cc1	53
c1ccc(CN2CCN(c3ncnc4c3[nH]c3ccccc34)CC2)cc1	66.7
O=C(Nc1ccc(Cl)cc1)N1CC=CCC1	0
SMILES	RORA inh
Cc1ccc(-c2csc(N3CCC(NS(=O)(=O)c4ccc5c(c4)OCCO5)CC3)n2)cc1	69.5
CCN1C(=O)NC(c2cccnc2)C(C(=O)OC)=C1C (stereo not drawn)	0
COc1ccc(-c2cn3c(C)c(C(=O)NC(C)(C)C)sc3n2)cc1	0
c1ccc2c(c1)ncn2CCC1CCCCC1	0
CCOc1ccc(NC(=O)C2CC(=O)N(C(C)C)C2)cc1 (stereo not drawn)	0
CC1CCCN(c2ncnc3c2cnn3-c2ccccc2)C1 (stereo not drawn)	57
Fc1ccc(-c2nnc(CN3CCN(c4ncc(C(F)(F)F)cc4Cl)CC3)o2)cc1	0
c1ccc(-c2noc(CN3CCN(c4ccccc4)CC3)n2)cc1	0
O=C(NCC12CC3CC(CC(C3)C1)C2)c1cc2n(n1)C(C(F)(F)F)CC(c1ccco1)N2 (stereo not drawn)	0
Cc1cc2ccccc2c(=O)n1CC(=O)Nc1ccc2c(c1)OCO2	0
CCc1ccc(OCc2nc(-c3ccccn3)no2)c(Br)c1	0
CCc1ccc(S(=O)(=O)NCc2csc(C)n2)s1	0
COc1ccccc1CCC(=O)Nc1nc2ccccc2[nH]1	0
COC(=O)c1ccc(S(=O)(=O)N(Cc2cc3cc4c(cc3[nH]c2=O)OCO4)C2CCCCC2)cc1	0
COc1ccc(-c2nc(-c3ccccc3OC)no2)cc1OC	0
COc1ccc(N2CCN(C(=O)C3CCC(Cn4c(=S)[nH]c5ccccc5c4=O)CC3)CC2)cc1 (stereo not drawn)	0
Cc1cc(/C=N/n2cnnc2)c(C)n1-c1ccc(OCc2ccccc2F)cc1	62
Cc1ccc(-c2noc(CCC(=O)NCc3ccc4c(c3)OCO4)n2)cc1	0
O=C(NC1=NCCS1)C1COc2ccccc2O1 (stereo not drawn)	72
O=C1CCCN1CN(C(=O)c1ccc2c(c1)OCO2)c1ccc(F)cc1	0
COc1cc(/C=N/O)ccc1OCc1ccc(C(=O)O)cc1	89
Cc1cc(N2CCN(c3nc4ccccc4s3)CC2)n2ncnc2n1	75
CCN(CC)c1ccc(NC(=O)C2CC3CCC2C3)cc1 (stereo not drawn)	0
c1ccc(OCCCn2nnc(-c3ccc(N4CCOCC4)cc3)n2)cc1	0
CCN(CC)S(=O)(=O)c1ccc2c(c1)c(=O)c(C(=O)N1CCN(c3ccccc3)CC1)cn2C	0
SMILES	RORA inh
Fc1ccc(-c2nnc(-c3ccc(Cl)cc3)o2)cc1	0
CC1CCN(C(=O)CSc2ccc3nnc(-c4ccccc4)n3n2)CC1	0
COc1ccccc1N1CCN(C(=O)c2cccc(N3C(=O)NC4CC3(C)Oc3ccccc34)c2)CC1 (stereo not drawn)	0
CC(C)C(=O)Nc1ccc2c(c1)C(=O)N(CCC(=O)O)C2=O	0
COc1ccc(S(=O)(=O)N(CC(=O)N2CCN(C)CC2)c2ccc(C)cc2)cc1OC	0
CCCCOc1ccc(C2(C)CC(=O)NC2=O)cc1 (stereo not drawn)	0
COc1cc(OC)cc(-c2cc3nc(C)c(CCC(=O)O)c(C)n3n2)c1	77
Cc1cc(/C=c2/sc3nc4ccccc4n3c2=O)c(C)n1-c1ccccn1	86.7
CC(C)OC(=O)CSc1nnnn1-c1ccc2c(c1)OCCO2	0
Cc1oc(-c2ccccc2)nc1Cn1cccc1C1=NC(c2ccccc2)CO1 (stereo not drawn)	0
CCC(=O)NCCCCNC(=O)CC	0
COc1ccc(OC)c(NC(=O)CSc2nnnn2-c2ccc3c(c2)OCO3)c1	80
Cn1nc(CC(=O)Nc2ccc3c(c2)OCCO3)c2ccccc2c1=O	75
CS(=O)(=O)c1nc(-c2ccco2)cc(C(F)(F)F)n1	54.3
O=C(CSc1nc2ccccc2c(=O)n1Cc1ccco1)c1ccc(F)cc1	0
CCN(C1CCCCC1)S(=O)(=O)c1ccc(S(=O)(=O)NCc2ccncc2)cc1	69
CCCCOc1ccccc1NC(=O)CSc1nnnn1C(C)(C)C	0
CCCOc1ccc(N2CC(C(=O)Nc3ncccc3C)CC2=O)cc1 (stereo not drawn)	0
COc1cccc(CN(C(=O)c2cc3ccccc3oc2=O)C2CC2)c1	0
COc1ccc(S(=O)(=O)NCCc2ccc(F)cc2)cc1	0
O=C(Nc1ccc(Cc2ccncc2)cc1)c1ccco1	0
COc1cc(C(=S)N2CCCCC2)ccc1OCC(=O)N1CCCC1	0
c1ccc(-c2noc(C3CCCCC3)n2)nc1	0
N#Cc1ccccc1NC(=O)COC(=O)c1ccc(S(=O)(=O)N2CCCC2)cc1	0
CCN1CCN(Cc2ccc(NC(=O)Nc3ccccc3OC)cc2)CC1	0
SMILES	RORA inh
Cc1ccc(-c2nnc(CSc3nncn3N)o2)cc1	0
CCOC(=O)C1CCN(S(=O)(=O)C(F)(F)c2nc3ccccc3s2)CC1	0
CS(=O)(=O)N(CC(=O)NCC1CCCO1)c1ccc(F)c(Cl)c1 (stereo not drawn)	0
CN1CCN(c2ncnc3c2cnn3-c2ccc(Cl)cc2)CC1	0
CCCCOCCCNC(=O)c1c(-c2ccccc2)noc1C	0
Cn1c(SCc2ccccc2Cl)nnc1-c1cnccn1	0
Cc1ccc(C)n1-c1ccc(N2CCOCC2)nc1	0
Cc1ccc(C2=Nc3ccccc3NC(C)(c3ccc(C)o3)C2)o1 (stereo not drawn)	0
CCC1CCCCN1C(=O)COC(=O)c1ccc(S(=O)(=O)N2CCOCC2)cc1 (stereo not drawn)	0
COc1ccc(CCNc2c(C)c(C)nc3ncnn23)cc1	78.1
